# In article PMC5033602 (Investigative Ophthalmology & Visual Science, 2016):
# Entries after “also recorded” stand apart in the source; their conditions may differ.
# Columns and labels:
# [1] = test system: primary pig RPE cells; test: Cell viability; type: cell-based
# Method in brief: (§1)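 Primary pig RPE cultures plated at 2 × 10⁴ cells/well (96-well) and grown to confluence (72 h), then exposed to H₂O₂ with TNF-α (10 ng/mL) and test peptide for the indicated time. Live cells were measured as intracellular ATP luminescence (CellTiter-Glo) and dead cells as dead-cell protease luminescence (CytoTox-Glo), with lysis reagent added for total-cell signal. Relative cell numbers are from duplicate wells.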
# [2] = test system: ARPE-19 cells; test: Cell viability; type: cell-based, human
# Method in brief: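 ARPE-19 cells (passages 27–40; DMEM/F-12, 10% FBS, 37°C, 5% CO₂) were plated at 2 × 10⁴ cells/well and grown to confluence (72 h). After 8 h starvation in 0.5% serum, cells received increasing H₂O₂ plus TNF-α (10 ng/mL), with or without test peptide, for 16 h. Relative live-cell numbers came from intracellular ATP luminescence; each point is the mean of duplicate wells.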
# [3] = test system: human recombinant 5-LOX; test: Peptide-affinity chromatography, human recombinant 5-LOX; type: binding; conditions: 0.1 M sodium phosphate, 0.1% NP-40, Western blot
# Method in brief: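 Human recombinant 5-LOX (300 ng) was incubated with P1-peptide agarose (0.4 nmol) in 0.1 M sodium phosphate and 0.1% NP-40 containing 25–250 mM NaCl, with gentle rotation at 4°C (1.5 h per general method). Agarose without peptide at 50 mM NaCl served as control resin. After extensive washes, bound protein was eluted in SDS-PAGE sample buffer and detected by anti-5-LOX Western blot (1:10,000) with chemiluminescence on film.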
# [4] = test system: ARPE-19 cells; test: Cell death; type: cell-based, human
# Method in brief: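 ARPE-19 cells (passages 27–40) grown in DMEM/F-12 with 10% FBS at 37°C, 5% CO₂, plated at 2 × 10⁴ cells/well (96-well) and cultured to confluency (72 h). Serum-starved 8 h in 0.5% serum, then exposed 16 h to H₂O₂ (600 μM for scrambled-control comparison) plus TNF-α (10 ng/mL) with test peptides. Dead-cell protease activity read by CytoTox-Glo; duplicate wells ± SD.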
# [5] = test system: LTB4 (5-LOX activity) in ARPE-19 cells; test: Leukotriene B4 ELISA, ARPE-19 medium; type: cell-based, human
# [6] = test system: primary pig RPE cells; test: Cell death; type: cell-based; conditions: for Cell death under oxidative stress: pig RPE
# Method in brief: as §1
# [7] = test system: LTB4 (5-LOX activity) in primary pig RPE cells; test: Leukotriene B4 ELISA, primary pig RPE medium; type: cell-based; conditions: 125 μM or 250 μM H2O2/TNF-α
# Method in brief: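 Primary pig RPE cultures received H₂O₂ with TNF-α and test peptide. Medium was collected per well, spun briefly at low speed, and 50 μL was assayed by competitive LTB₄ enzyme immunoassay. Concentration came from an LTB₄ standard curve and was normalized to cell number per well. Duplicate wells per condition, each well measured in triplicate; experiment run twice.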
# [8] = test system: ARPE-19 cells; test: Pyknotic nuclei counting; type: cell-based, human; conditions: 600 μM H2O2, 16 hours, Hoechst stain
# Method in brief: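 ARPE-19 cells were serum-starved, then treated with 600 μM H₂O₂ and test peptide together for 16 h. Cells were fixed in methanol (15 min, RT) and stained with 5 μM Hoechst in PBS (15 min, RT). Five random fields per well were imaged, and pyknotic nuclei were counted as a percentage of total cells.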
# [9] = test system: PEDF; conditions: peptides from Leu159-Met325 of PEDF-R; cited from earlier work
substance,measurement,setting,value
"P1: L4-derived peptide containing residues Thr^210-Leu^249 of human PEDF-R (TSIQFNLRNLYRLSKALFPPEPLVLREMCKQGYRDGLRFL; UniProt Q96AD5 210-249, looked up, fragment)",Cell viability under oxidative stress,[1]; 125 μM H2O2,increased pig RPE cell viability
same,Cell numbers (viability) under oxidative stress,[1]; 250 μM H2O2,did not increase the cell numbers
same,Protective effect against H2O2,"[2]; 600 μM H2O2 plus TNF-α (10 ng/mL), preliminary, data not shown",had protective effects against 600 μM H2O2
same,Cell viability under oxidative stress,"[2]; H2O2/TNF-α, ATP live cell biomarker, duplicate wells",promoted cell viability; also recorded: increased the ARPE-19 cell viability
same,Binding of 5-LOX to P1 at 250 mM NaCl,[3]; 250 mM NaCl,completely abolished
same,Binding of 5-LOX to P1 with increasing ionic strength,[3]; 25-250 mM NaCl,with increasing ionic strength the binding decreased
same,Number of dead cells under oxidative stress,"[4]; H2O2 (600 μM for SCR comparison), dead cell protease activity",decreased cell death of RPE cells undergoing oxidative stress; also recorded: decreased the number of dead cells under oxidative stress in a concentration-dependent fashion
same,Protection from oxidative stress-induced cell death (summary),[4]; H2O2/TNF-α,protected ARPE-19 and pig primary RPE cells from oxidative stress–induced cell death in a specific and concentration-dependent fashion
same,LTB4 level under oxidative stress,"[5]; 600 μM H2O2/TNF-α, 20 nM P1",decreased LTB4 to basal levels
same,LTB4 level under oxidative stress,[5]; 750 μM H2O2/TNF-α,only partially diminished LTB4
same,Cell death under oxidative stress,[6]; 125 μM H2O2,decreased death at 125 μM H2O2
same,Cell death under oxidative stress,[6]; 250 μM H2O2,decreased cell death at 250 μM H2O2
same,Protection from oxidative stress-induced cell death (summary),"[6]; pig primary RPE, H2O2/TNF-α",protected ARPE-19 and pig primary RPE cells from oxidative stress–induced cell death in a specific and concentration-dependent fashion
same,LTB4 level under oxidative stress,[7],decreased LTB4 levels in primary pig RPE cells treated at 125 μM or 250 μM H2O2/TNF-α in a concentration-dependent fashion
same,Pyknotic nuclei level,[8],resulted in a decrease of pyknotic nuclei level
same,PEDF-binding affinity,[9],retain the PEDF-binding affinity of PEDF-R
